Source: PubChem
STAT1 act: STAT1 signaling activation | NIH 3T3 STAT1-luciferase reporter, IFN-gamma, luminescence; 100% = IFN-gamma alone, no compound | activation (% of control), % at 5.5 µM | 2.6% of 200,000 active;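 active = activation above the screen-wide mean activation plus 3 SD, cut at about 130% in these data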
STAT3 inh: STAT3 signaling inhibition. inhibition, % at 5.5 µM. 0.89% of 190,000 active. U3A cells, IL-6 STAT3-luciferase reporter, luminescence; host cell line lacks STAT1;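 active = inhibition above the mean inhibition across all screened compounds plus 3 SD, cut at about 44% in these data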
STAT1 inh: STAT1 signaling inhibition. inhibition, % at 5.5 µM. 0.35% of 200,000 active. NIH 3T3 STAT1-luciferase reporter, IFN-gamma, luminescence. AID 920;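 active = inhibition above a set limit, the mean inhibition across all tested compounds plus 3 SD, cut at about 34% in these data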
APP 5'UTR act: APP 5'UTR luciferase reporter activation; SH-SY5Y APP 5'UTR luciferase reporter, luminescence; zero percent = DMSO vehicle wells; activation, % at 2 µM; 1% of 190,000 active;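 active = activation above a set limit, based on mean plus 3 SD of controls, cut at about 140% in these data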
NF-kB neuron act: compounds increasing NF-kB expression in human neuronal cells; NF-kB reporter expression; stronger effect = higher value; fold change at 12.5 µM; 1.6% of 190,000 active; AID 1239; in the data active = fold change above about 3.3
STAT3 act: STAT3 signaling activation; U3A cells, IL-6 STAT3-luciferase reporter, luminescence; 100% = signal with IL-6 EC80 alone; activation (% of control), % at 5.6 µM; 0.91% of 190,000 active;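 active = activation above the screen-wide mean of compound activation plus 3 SD, cut at about 130% in these data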
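Test system: human U3A cells carrying STAT3-luciferase construct; control set: IL-6-only wells as 100% reference; timing: compound pre-incubation 1 h before IL-6, then 6 h stimulation at 37 °C; also added: IL-6 stimulus at 33 ng/mL final; evaluation: % activation versus median of IL-6-stimulated wells; detection: reporter luminescence signal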
Large screens that a line does not name were inactive. A selection: hits, their analogues and other compounds. The true share with any hit is near 4.9%.

CC(=O)c1sc(-c2ccc(Cl)cc2)nc1C	STAT1 act 133
CN(C)c1ccc(/C=N/OC(=O)Nc2ccccc2Cl)cc1	none
O=C(/C=C/Nc1cccc(C(F)(F)F)c1)c1ccco1	STAT1 act 132.7
Cc1ccc(-c2noc(-c3cc4ccccc4oc3=O)n2)cc1	none
COc1cccc(NC2SC(=O)N(c3ccccc3)C2=O)c1 (configuration not stated)	NF-kB neuron act 4.1
CCc1ccc(C(=O)NNC(=S)Nc2ccc(S(N)(=O)=O)cc2)s1	none
Cc1ccccc1C(=O)NCCSc1ccccc1	STAT1 act 129.3, NF-kB neuron act 3.63
Cc1ccc(-c2csc(NC(=O)COC(=O)c3cccc(S(=O)(=O)N4CCOCC4)c3)n2)cc1	STAT1 act 131, NF-kB neuron act 3.6
COc1ccc(-c2cnn3c(N)c(S(=O)(=O)C(C)(C)C)cnc23)cc1	NF-kB neuron act 6.36
O=C(Nc1cc(C(F)(F)F)ccc1N1CCOCC1)c1ccc2ccccc2n1	STAT3 act 133.7
COc1ccc(C(=O)n2nc(-c3ccccc3)nc2SC)cc1	none
Cc1ccccc1NC(=O)CN1C(=O)C2C3CC(C(Br)C3Br)C2C1=O (configuration not stated)	none
O=C(CN1CCCC1)Nc1ccc(NC(=O)Nc2ccccc2)cc1	STAT1 act 131
O=C(CN1C(=O)CCC1=O)Nc1cccc2c1C(=O)NC2=O	none
COCCN(C(=O)c1ccccc1OC)c1nnc(C)s1	STAT3 act 133.7
CCc1nnc(NS(=O)(=O)c2ccc(N/C=C/C(=O)c3ccc(OC)cc3)cc2)s1	STAT1 act 136.0
Cc1cc(/C=C\c2ccccc2)nc2ccccc12	STAT1 act 143.0
c1ccc(C2=NNC(=NCc3ccc4c(c3)OCO4)SC2)cc1	none
CCN(C(=O)COC(=O)c1cccc(-n2cnnn2)c1)C1CCCCC1	none
Cc1onc(-c2ccccc2Cl)c1C(=O)N1CCOC12CCCCC2	none
Nc1nc(CSc2nc3ccccc3[nH]2)cs1	none
CCC(C)NS(=O)(=O)c1ccc(F)c(C(=O)Nc2c(F)cc(F)cc2Br)c1 (configuration not stated)	none
CN1CCN(c2ccc(NC(=O)c3ccccc3Br)cc2)CC1	none
Cc1ocnc1C(=O)Nc1ccc(Cl)cc1	STAT1 act 131
Cc1ccnc(NC(c2ccccc2O)c2oc(CO)cc(=O)c2O)c1 (configuration not stated)	none
CC1(C)CC(NC(=S)Nc2ccc(S(N)(=O)=O)cc2)CC(C)(C)N1	none
CCN(CC)C(=O)Cn1cc(C(=O)C(=O)N2CC=C(c3ccccc3)CC2)c2ccccc21	none
COc1ccc2sc(NC(=O)CC(C)C)nc2c1	STAT1 act 146, NF-kB neuron act 3.5
COC(=O)c1ccc(N=NNc2ccc(C(=O)OC)cc2)cc1	STAT1 act 148.0, NF-kB neuron act 3.5
Cc1c(C(=O)NCC2CCCO2)oc2ccc(S(=O)(=O)N3CCCC3)cc12 (configuration not stated)	none
COc1cccc(C(=O)NCCSc2ccc(F)cc2)c1	STAT1 act 138.5, NF-kB neuron act 4.76
O=S(=O)(c1ccc(-c2csc(-c3cccnc3)n2)cc1)N1CCOCC1	none
CC(=O)Oc1oc(-c2ccccc2)nc1/C=N/c1ccccn1	STAT1 act 129.0
O=C(N/N=C/c1ccc(Br)s1)c1ccccn1	STAT1 act 137.4, NF-kB neuron act 3.47
Cc1ccc(N2C(=O)N(CC(=O)NCc3ccccc3Cl)C(=O)C2C)cc1 (configuration not stated)	none
CC(C)Oc1ccc(C(=O)Nc2ccc(N3CCCC3)cc2)cc1	none
N#Cc1cc2c(nc1SCc1nc3ccccc3[nH]1)CCC2	APP 5'UTR act 248.0
Cc1c(C(=O)NC(C)C)sc2ncn(CC(=O)N3CCC(C)CC3)c(=O)c12	none
COc1ccc(/C=C/CN2CCC(CO)(Cc3ccccc3Cl)CC2)cc1	none
O=C(Nc1nccs1)Oc1ccccc1	none
O=C(CSc1cn(Cc2ccccc2)c2ccccc12)Nc1nccs1	STAT1 act 146
COc1ccc(C(C)=O)cc1COC(=O)C(CO)NS(=O)(=O)c1ccc(Br)cc1 (configuration not stated)	none
Clc1ccc(C2=NNC(=NCc3ccccc3)SC2)cc1	none
Brc1ccc(-c2cnc(-c3cccs3)o2)cc1	STAT1 act 142.7
O=C(Nc1ccc2c(c1)CCC2)c1cnccn1	STAT1 act 143
S=C(N/N=C/c1ccc2ncccc2c1)Nc1cccnc1	STAT3 inh 68.3, STAT1 inh 38.9
Cc1cccc(/C=N\NC(=O)c2csnn2)c1	none
CC(C)(C)c1ccc(C(=O)Nc2ccc(Cl)cc2)cc1	STAT1 act 130
CN(C)CCCN1C(=O)c2cccc3c([N+](=O)[O-])ccc(c23)C1=O	STAT1 act 142.6, NF-kB neuron act 4.27
COc1ccc(-n2nnnc2S(=O)(=O)CC(=O)N2CCCCC2)cc1	STAT1 inh 36
COC(=O)c1ccc(N=NN2CCCCCC2)cc1	STAT1 act 137, NF-kB neuron act 4.1
Cn1nnnc1SCC(=O)Nc1ccc2c(c1)OCO2	STAT1 act 141.2
COC(=O)c1[nH]c2ccc(C)cc2c1NC(=O)CN1CCCc2ccccc21	STAT3 act 135
Cn1cc(/C=N/NC(=O)c2ccc(C#N)cc2F)c2ccccc21	none
O=C(NCc1ccc(Cl)cc1)c1cnn2ccccc12	STAT1 act 131
c1cc2c(cc1-c1csc(NNC3=NCCCCC3)n1)OCCO2	STAT1 act 144.1
COc1ccc(-n2ccnc2SCC(=O)NO)cc1	none
CNC(=S)Nc1cccc(C(=O)O)c1	none
O=C(N/N=C/c1ccccc1Cl)c1[nH]c2ccc(Br)cc2c1-c1ccccc1	NF-kB neuron act 4.1, STAT3 act 135
COc1ccc(C(C)=O)cc1CSc1nncn1-c1ccccc1	none
CN=C1S/C(=C\c2cn(C(C)=O)nc2-c2ccccc2)C(=O)N1C	none (no result: NF-kB neuron act)
Cc1ccc(C(=O)NNC(=S)Nc2cccc3ccccc23)s1	APP 5'UTR act 150, STAT3 act 134
Cn1c(SCc2ccc(F)cc2)nnc1-c1cccs1	STAT1 act 140.3
c1ccc(-c2ncc(CSc3nncn3-c3ccccc3)s2)cc1	none
CNC(=S)Nc1cccc(Cl)c1C	none
O=C1C2C3C=CC(C3)C2C(=O)N1c1ccc(-c2nc3ccccc3o2)cc1 (configuration not stated)	STAT1 act 143.0
CCc1ccc(NC(=O)CN(N=Nc2nonc2C)c2nonc2C)cc1	none
COc1ccc(/C=C(\C#N)C(=O)OCC(=O)Nc2ccc(-c3nc4ccc(C)cc4s3)cc2)cc1	APP 5'UTR act 184, NF-kB neuron act 4.5
